Laboratory results from PMC3629979 (Molecular imaging, 2010).

Columns and labels:
U87MG tumor = assay: In vivo NIRF optical imaging of U87MG tumor-bearing nude mice; conditions: for nonspecific tumor targeting / accumulation of unconjugated dye: Cy5.5 and Cy7 data not shown; for tumor to muscle ratio, time course: 1, 2 and 4 hours postinjection, in words; for tumor to muscle ratio, time course / tumor to muscle ratio: 0.5 nmol i.v.; for tumor to muscle ratio: light intensity ratio, 4 hours postinjection, mean ± SD, n = 3
[1] = for kidney uptake: 4 hours postinjection, 0.5 nmol i.v., ex vivo imaging, in words; for excretion route: inferred from kidney uptake at 4 hours postinjection
in vivo = conditions: female, athymic nude, mouse, U87MG tumor, iv, 0.5 nmol
murine integrin β3 = assay: Immunofluorescence colocalization in U87MG tumor sections, murine integrin β3; format: in vivo; conditions: 1 nmol i.v., 30 minutes postinjection; frozen tumor sections; one mouse
Outline: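 Single female athymic nude mouse with subcutaneous U87MG xenograft (5 × 10⁶ cells, right front flank; tumours 100 to 300 mm³) given 1 nmol Cy5.5-labelled test compound by tail vein. Killed at 30 min, perfused with 20 mL PBS, tumour frozen-sectioned. Sections incubated 1 h at room temperature with hamster antimouse integrin β3 (1:100), then FITC secondary (1:200). Fluorescence microscopy overlay.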

| Compound | nonspecific tumor targeting / accumulation of unconjugated dye (U87MG tumor) | kidney uptake [1] | excretion route [1] | tissue uptake at 4 h (in vivo) | tumor to muscle ratio, time course (U87MG tumor) | tumor to muscle ratio (U87MG tumor) | other results |
| --- | --- | --- | --- | --- | --- | --- | --- |
| CCN1C(=CC=CC=CC=CC2=[N+](CCCCCC(=O)O)c3ccc(S(=O)(=O)O)cc3C2(C)C)C(C)(C)c2cc(S(=O)(=O)[O-])ccc21 [Cy7, reference compound] | relatively high tumor-nonspecific targeting | – | – | – | – | – | – |
| CC1(C)C(/C=C/C2=C(Oc3ccc(S(=O)(=O)O)cc3)C(=C/C=C3/N(CCCCS(=O)(=O)O)c4ccc(S(=O)(=O)[O-])cc4C3(C)C)/CCC2)=[N+](CCCCCC(=O)O)c2ccc(S(=O)(=O)O)cc21 [IRDye800, reference compound] | only a lower nonspecific tumor accumulation | – | – | – | – | – | – |
| CC1(C)C(=CC=C2CCCC(C=CC3=[N+](CCCCCC(=O)N[C@@H](CCC(=O)NCCOCCOCCOCCOCCC(=O)NCCCC[C@@H]4NC(=O)[C@@H](Cc5ccccc5)NC(=O)[C@H](CC(=O)O)NC(=O)CNC(=O)[C@H](CCCNC(=N)N)NC4=O)C(=O)NCCOCCOCCOCCOCCC(=O)NCCCC[C@@H]4NC(=O)[C@@H](Cc5ccccc5)NC(=O)[C@H](CC(=O)O)NC(=O)CNC(=O)[C@H](CCCNC(=N)N)NC4=O)c4ccc(S(=O)(=O)O)cc4C3(C)C)=C2Oc2ccc(S(=O)(=O)O)cc2)N(CCCCS(=O)(=O)[O-])c2ccc(S(=O)(=O)O)cc21 [IRDye800-PEG4-RGD2, IRDye800-E[PEG4-c(RGDfK)]2] | – | high kidney uptake | mainly excreted by the renal route | 5.87 ± 1.21 %ID/g | increased tumor to muscle ratios from 1 to 4 hours | 4.63 ± 0.28 | – |
| CC1(C)C(=CC=C2CCCC(C=CC3=[N+](CCCCCC(=O)N[C@@H](CCC(=O)NCCCC[C@@H]4NC(=O)[C@@H](Cc5ccccc5)NC(=O)[C@H](CC(=O)O)NC(=O)CNC(=O)[C@H](CCCNC(=N)N)NC4=O)C(=O)NCCCC[C@@H]4NC(=O)[C@@H](Cc5ccccc5)NC(=O)[C@H](CC(=O)O)NC(=O)CNC(=O)[C@H](CCCNC(=N)N)NC4=O)c4ccc(S(=O)(=O)O)cc4C3(C)C)=C2Oc2ccc(S(=O)(=O)O)cc2)N(CCCCS(=O)(=O)[O-])c2ccc(S(=O)(=O)O)cc21 [IRDye800-RGD2, IRDye800-E[c(RGDfK)]2] | – | high kidney uptake | mainly excreted by the renal route | 2.71 ± 0.77 %ID/g | increased tumor to muscle ratios from 1 to 4 hours | 3.31 ± 0.22 | – |
| Cy5.5 [reference compound] | relatively high tumor-nonspecific targeting | – | – | – | – | – | – |
| Cy5.5-E[PEG4-c(RGDfK)]2 [Cy5.5-PEG4-RGD2] | – | – | – | – | – | – | colocalization with murine integrin β3 (murine integrin β3): good colocalization |
